Source: PubChem BioAssay
The source made the active and inactive calls.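 How the source made its calls: active means GFP response above 150% of the DMSO control; inconclusive means fewer than 70 events counted in any yeast strain; inactive means the rest.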

Assay: hit retest on RPL19A-GFP reporter strain – cell-based, S. cerevisiae, flow cytometry, cherry picks, mother/daughter gates, confirmation (AID 2270)
Conditions: 3 h, measured here: mother cell gate, at 10 µM, stronger effect = lower value, 100 = same GFP as DMSO wells

Row | SMILES | GFP response vs DMSO [%]
1 | N=c1n(CCN2CCCCC2)c2ccccc2n1CC(=O)c1ccc(Cl)c(Cl)c1 | 100
2 | COc1cc(NC(=O)c2ccccc2F)ccc1NC(=O)c1cc2ccccc2o1 | 88.8
3 | CCCC(=O)Nc1ccc(NC(=O)c2cc3ccccc3o2)c(OC)c1 | 98
4 | Cc1ccc(NC(=O)CCCSc2nc3ccccc3[nH]2)cc1 | 100
5 | COc1ccc2c(c1)C=Cc1ccccc1O2 | 99.5
6 | Cc1ccc(-n2nc(C)c3c(C)c(CCC(=O)O)c(C)nc32)cc1 | 103
7 | Oc1ccc(/C=N/Nc2nc(-c3cccnc3)nc3ccccc23)c(O)c1 | 94.6
8 | CCCOc1ccc(N2C(=O)CC(SCCN)C2=O)cc1 (stereo not given) | 94.6
9 | CCN(CC)C(=O)c1ccc(-c2cccs2)s1 | 96.4
10 | O=C(COc1ccccc1[N+](=O)[O-])Nc1ccc(NC(=O)c2cc3ccccc3o2)cc1 | 99.3
11 | COCCNC(=O)c1ccccc1-c1nc(-c2ccccc2Cl)no1 | 98.9
12 | COc1ccc(N2C(=O)CC(Sc3ncn[nH]3)C2=O)c(OC)c1 (stereo not given) | 102
13 | COc1ccc(N=Nc2ccc(O)c3ncccc23)cc1 | 98.8
14 | COc1cc(NC(=O)c2ccccc2)ccc1NC(=O)c1cc2ccccc2o1 | 97.8
15 | CS(=O)(=O)N1N=C(c2ccco2)CC1c1ccc(Br)cc1 (stereo not given) | 99.2
16 | CCN(C(=O)c1ccccc1Cl)c1ccccc1 | 98
17 | Cc1ccc(NC(=S)N/N=C/c2c(C)[nH]c3ccccc23)cc1 | 97.9
18 | CCc1nnc(NC(=O)c2nc(S(=O)(=O)Cc3cccc(C)c3)ncc2Cl)s1 | 92.7
19 | O=C(NCc1ccc2c(c1)OCO2)c1nc(S(=O)(=O)Cc2ccccc2)ncc1Cl | 97.4
20 | COc1ccccc1-c1noc(-c2cc(OC)c(OC)c(OC)c2)n1 | 96.3

Row | SMILES | GFP response vs DMSO [%]
21 | N#C/C(=C\c1c(N2CCCCC2)nc2ccccn2c1=O)C(=O)NCc1ccco1 | 99.5
22 | COc1cc(NC(=O)c2ccc(Br)cc2)ccc1NC(=O)c1cc2ccccc2o1 | 100
23 | CCOC(=O)CS(=O)(=O)c1nc(-c2ccc(F)cc2)cc(C(F)(F)F)n1 | 102
24 | CC[n+]1c(/C=C/c2ccc(N(C)C)cc2)ccc2ccccc21 | 96.5
25 | CCOc1cc(/C=N/Nc2nc(C)cc(=O)[nH]2)ccc1O | 100
26 | Cc1ccc(/C=C/C(=O)c2ccccc(=O)c2O)c(C)c1 | 93.5
27 | COc1ccc(-c2ccc(S(=O)(=O)N3CCOCC3)cc2)cc1 | 95.7
28 | CCNC(=O)c1ccccc1-c1nc(-c2ccccc2Cl)no1 | 95
29 | O=C(OCC(=O)N1CCN(C(=O)c2ccco2)CC1)c1cc(-c2ccccc2)nc2ccccc12 | 70.5
30 | Cc1nnc(NC(=O)c2ccc(S(=O)(=O)N3CCCCCC3)cc2)o1 | 100
31 | NC(N)=N/N=C/c1ccc(OCc2ccc(Cl)cc2Cl)cc1 | 87.2
32 | Cc1noc(/C=C/c2cccnc2)c1[N+](=O)[O-] | 103
33 | NC(=O)c1ccccc1OCC(=O)c1ccc(Cl)cc1 | 99
34 | CCc1nnc(NC(=O)c2nc(S(=O)(=O)Cc3ccc(C)cc3)ncc2Cl)s1 | 98.6
35 | CN1/C(=C\C(=O)c2cccc(S(=O)(=O)N3CCCCC3)c2)C(C)(C)c2ccccc21 | 97.2
36 | Cc1n[nH]c(C)c1N1C(=O)c2cccc3c(Br)ccc(c23)C1=O | 101
37 | Cc1nnc(N2C(=O)c3cccc4cccc(c34)C2=O)s1 | 94.4
38 | CS(=O)(=O)N1CCc2cc(C(=O)Nc3ccc(COCC(F)(F)F)cc3)ccc21 | 103
39 | O=[N+]([O-])c1ccc(Sc2ccccc2Cl)nc1 | 103
40 | CC(=O)Oc1ccc(N2C(=O)C3C4C=CC(CO)(O4)C3C2=O)cc1 (stereo not given) | 97.8

Assay: yeast TOR pathway reporter LAP4-GFP change – cell-based, cherry picks, flow cytometry, mother/daughter gates, confirmation (AID 2271);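 further: ratio of sample to DMSO plate mean so 100% equals DMSO level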
Conditions: S. cerevisiae LAP4-GFP strain, 3 h, at 10 µM, stronger effect = higher value, 100 means same as DMSO control
In short: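 System – GFP-fusion yeast strain · Amount – 0.2 OD600 cells · Buffer or medium – SC growth medium · Dosing – single test-compound dose, 10 µM final · Schedule – 3 h treatment at 30 °C with rotation · Detection – GFP by flow cytometry · Read-out – per-gate (all, mother, daughter) GFP response vs DMSO · Benchmarks – positive rapamycin (400 ng/mL), negative DMSO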

Row | SMILES | GFP response relative to DMSO
41 | N=c1n(CCN2CCCCC2)c2ccccc2n1CC(=O)c1ccc(Cl)c(Cl)c1 | 101% (inactive)
42 | COc1cc(NC(=O)c2ccccc2F)ccc1NC(=O)c1cc2ccccc2o1 | 97% (inactive)
43 | CCCC(=O)Nc1ccc(NC(=O)c2cc3ccccc3o2)c(OC)c1 | 98.2% (inactive)
44 | Cc1ccc(NC(=O)CCCSc2nc3ccccc3[nH]2)cc1 | 96.1% (inactive)
45 | COc1ccc2c(c1)C=Cc1ccccc1O2 | 99.2% (inactive)
46 | Cc1ccc(-n2nc(C)c3c(C)c(CCC(=O)O)c(C)nc32)cc1 | 101% (inactive)
47 | Oc1ccc(/C=N/Nc2nc(-c3cccnc3)nc3ccccc23)c(O)c1 | 83.8% (inactive)
48 | CCCOc1ccc(N2C(=O)CC(SCCN)C2=O)cc1 (stereo not given) | 101% (inactive)
49 | CCN(CC)C(=O)c1ccc(-c2cccs2)s1 | 107% (inactive)
50 | O=C(COc1ccccc1[N+](=O)[O-])Nc1ccc(NC(=O)c2cc3ccccc3o2)cc1 | 88.7% (inactive)
51 | COCCNC(=O)c1ccccc1-c1nc(-c2ccccc2Cl)no1 | 101% (inactive)
52 | COc1ccc(N2C(=O)CC(Sc3ncn[nH]3)C2=O)c(OC)c1 (stereo not given) | 172% (active)
53 | COc1ccc(N=Nc2ccc(O)c3ncccc23)cc1 | 199% (active)
54 | COc1cc(NC(=O)c2ccccc2)ccc1NC(=O)c1cc2ccccc2o1 | 94.1% (inactive)
55 | CS(=O)(=O)N1N=C(c2ccco2)CC1c1ccc(Br)cc1 (stereo not given) | 103% (inactive)
56 | CCN(C(=O)c1ccccc1Cl)c1ccccc1 | 107% (inactive)
57 | Cc1ccc(NC(=S)N/N=C/c2c(C)[nH]c3ccccc23)cc1 | 101% (inactive)
58 | CCc1nnc(NC(=O)c2nc(S(=O)(=O)Cc3cccc(C)c3)ncc2Cl)s1 | 105% (inactive)
59 | O=C(NCc1ccc2c(c1)OCO2)c1nc(S(=O)(=O)Cc2ccccc2)ncc1Cl | 109% (inactive)
60 | COc1ccccc1-c1noc(-c2cc(OC)c(OC)c(OC)c2)n1 | 103% (inactive)

Row | SMILES | GFP response relative to DMSO
61 | N#C/C(=C\c1c(N2CCCCC2)nc2ccccn2c1=O)C(=O)NCc1ccco1 | 97.7% (inactive)
62 | COc1cc(NC(=O)c2ccc(Br)cc2)ccc1NC(=O)c1cc2ccccc2o1 | 96.2% (inactive)
63 | CCOC(=O)CS(=O)(=O)c1nc(-c2ccc(F)cc2)cc(C(F)(F)F)n1 | 170% (active)
64 | CC[n+]1c(/C=C/c2ccc(N(C)C)cc2)ccc2ccccc21 | 105% (inactive)
65 | CCOc1cc(/C=N/Nc2nc(C)cc(=O)[nH]2)ccc1O | 89% (inactive)
66 | Cc1ccc(/C=C/C(=O)c2ccccc(=O)c2O)c(C)c1 | 152% (active)
67 | COc1ccc(-c2ccc(S(=O)(=O)N3CCOCC3)cc2)cc1 | 107% (inactive)
68 | CCNC(=O)c1ccccc1-c1nc(-c2ccccc2Cl)no1 | 104% (inactive)
69 | O=C(OCC(=O)N1CCN(C(=O)c2ccco2)CC1)c1cc(-c2ccccc2)nc2ccccc12 | 161% (active)
70 | Cc1nnc(NC(=O)c2ccc(S(=O)(=O)N3CCCCCC3)cc2)o1 | 97% (inactive)
71 | NC(N)=N/N=C/c1ccc(OCc2ccc(Cl)cc2Cl)cc1 | 115% (inactive)
72 | Cc1noc(/C=C/c2cccnc2)c1[N+](=O)[O-] | 120% (inactive)
73 | NC(=O)c1ccccc1OCC(=O)c1ccc(Cl)cc1 | 96.5% (inactive)
74 | CCc1nnc(NC(=O)c2nc(S(=O)(=O)Cc3ccc(C)cc3)ncc2Cl)s1 | 105% (inactive)
75 | CN1/C(=C\C(=O)c2cccc(S(=O)(=O)N3CCCCC3)c2)C(C)(C)c2ccccc21 | 95.4% (inactive)
76 | Cc1n[nH]c(C)c1N1C(=O)c2cccc3c(Br)ccc(c23)C1=O | 98.8% (inactive)
77 | Cc1nnc(N2C(=O)c3cccc4cccc(c34)C2=O)s1 | 96.5% (inactive)
78 | CS(=O)(=O)N1CCc2cc(C(=O)Nc3ccc(COCC(F)(F)F)cc3)ccc21 | 92.6% (inactive)
79 | O=[N+]([O-])c1ccc(Sc2ccccc2Cl)nc1 | 91.9% (inactive)
80 | CC(=O)Oc1ccc(N2C(=O)C3C4C=CC(CO)(O4)C3C2=O)cc1 (stereo not given) | 120% (inactive)
